Results from ChEMBL document CHEMBL1806410, “Design and synthesis of pyridine-substituted itraconazole analogues with improved antifungal activities, water solubility and bioavailability” (Bioorg Med Chem Lett, 2011).
In brackets after ≈: the same amount, converted by molar mass.

Tests used:
[1] = Half life in rat at 10 mg/kg, po administered as single dose; format: ADME, organism-based; set-up: dose 10 mg/kg, route oral; settings: in vivo
Procedure, shortened: (§1)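 Rats received a single dose of compound, either oral (10 mg/kg) or intravenous (10, 5 or 2.5 mg/kg). Plasma levels were followed, and the reported parameters were Cmax, Tmax, AUC0–t, half-life, clearance and bioavailability (F).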

Aspergillus flavus [2] = experiment: Antifungal activity against Aspergillus flavus JLC 30784 by broth microdilution method; format: functional
Procedure, shortened: (§2)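 MICs were determined by broth microdilution following NCCLS guidelines (M38-P for filamentous fungi). The panel covered four yeast species and two Aspergillus species, with two strains per species. Itraconazole served as positive control.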

[3] = AUC (0 to t) in rat at 2.5 mg/kg, iv administered as single dose; format: ADME, organism-based; set-up: dose 2.5 mg/kg, route intravenous; settings: plasma
Procedure, shortened: (§3)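 Rats received a single iv dose. Drug levels were measured in plasma. Parameters came from the plasma concentration–time data: AUC over 0–t in ng h/mL, clearance (CL) in L/h/kg, and half-life in h.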

Candida albicans [4] = experiment: Antifungal activity against Candida albicans JLC 31374 by broth microdilution method; format: functional; procedure, shortened: as §2
[5] = Clearance in rat at 2.5 mg/kg, iv administered as single dose; format: ADME, organism-based; set-up: dose 2.5 mg/kg, route intravenous; settings: in vivo; procedure, shortened: as §3
[6] = AUC (0 to t) in rat at 10 mg/kg, po administered as single dose; format: ADME, organism-based; set-up: dose 10 mg/kg, route oral; settings: plasma; procedure, shortened: as §1
Candida parapsilosis [7] = experiment: Antifungal activity against Candida parapsilosis JLC 30365 by broth microdilution method; format: functional; settings: Lodderomyces parapsilosis; procedure, shortened: as §2
[8] = Oral bioavailability in rat at 10 mg/kg, administered as single dose; format: ADME, organism-based; settings: in vivo; procedure, shortened: as §1
[9] = Half life in rat at 2.5 mg/kg, iv administered as single dose; format: ADME, organism-based; set-up: dose 2.5 mg/kg, route intravenous; settings: in vivo; procedure, shortened: as §3
Cryptococcus neoformans [10] = experiment: Antifungal activity against Cryptococcus neoformans JLC 50123 by broth microdilution method; format: functional; procedure, shortened: as §2
[11] = Solubility of the compound in water at pH 1.2; format: physicochemical; settings: water, read-out: solubility
Salmonella typhimurium = experiment: Mutagenic activity in Salmonella Typhimurium assessed as number of revertants colonies after 48 hrs by Ames test; format: toxicity, organism-based; settings: salmonella enterica subsp. enterica serovar typhimurium
Procedure, shortened: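 Plate incorporation protocol without S9 mix. About 10^9 bacterial cells in culture medium were mixed with test compound in DMSO and poured onto hardened agar, in triplicate plates. Plates were incubated at 37 °C for 48 h, then revertant colonies were counted and reported as mean ± standard deviation.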

Pichia kudriavzevii [12] = experiment: Antifungal activity against Candida krusei JLC 30386 by broth microdilution method; format: functional; procedure, shortened: as §2
Cryptococcus neoformans [13] = experiment: Antifungal activity against Cryptococcus neoformans JLC 50122 by broth microdilution method; format: functional; procedure, shortened: as §2
[14] = Acute toxicity in po dosed ICR mouse assessed as mortality after 10 days; format: organism-based; settings: in vivo
Procedure, shortened: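 Single oral dose on day 0 at 100, 144, 207, 299, 430 or 619 mg/kg. Animals were watched continuously for 10 days, recording deaths and signs of toxicity. LD50 was calculated by a modified Kaber method.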

[15] = Tmax in rat at 10 mg/kg, po administered as single dose; format: ADME, organism-based; set-up: dose 10 mg/kg, route oral; settings: in vivo; procedure, shortened: as §1
[16] = Cmax in rat at 10 mg/kg, po administered as single dose; format: ADME, organism-based; set-up: dose 10 mg/kg, route oral; settings: in vivo; procedure, shortened: as §1
Pichia kudriavzevii [17] = experiment: Antifungal activity against Candida krusei JLC 30366 by broth microdilution method; format: functional; procedure, shortened: as §2
Aspergillus flavus [18] = experiment: Antifungal activity against Aspergillus flavus JLC 40437 by broth microdilution method; format: functional; procedure, shortened: as §2
Candida albicans [19] = experiment: Antifungal activity against Candida albicans JLC 30364 by broth microdilution method; format: functional; procedure, shortened: as §2
Aspergillus fumigatus [20] = experiment: Antifungal activity against Aspergillus fumigatus JLC 30506 by broth microdilution method; format: functional; procedure, shortened: as §2
Aspergillus fumigatus [21] = experiment: Antifungal activity against Aspergillus fumigatus JLC 30883 by broth microdilution method; format: functional; procedure, shortened: as §2
Candida parapsilosis [22] = experiment: Antifungal activity against Candida parapsilosis JLC 30275 by broth microdilution method; format: functional; settings: Lodderomyces parapsilosis; procedure, shortened: as §2

CC(C)(CO)Cn1ncn(-c2ccc(N3CCN(c4ccc(OC[C@H]5CO[C@](Cn6cncn6)(c6ccc(F)cc6F)O5)cc4)CC3)cn2)c1=O
half-life [1]: 3.41 h | MIC (Aspergillus flavus [2]): < 0.0156 µg/mL | AUC(0-t) [3]: 1120 ng·h/mL | MIC (Candida albicans [4]): 0.0156 µg/mL (≈ 0.0222 µM) | clearance [5]: 36.7 mL/min/kg | AUC(0-t) [6]: 1900 ng·h/mL | MIC (Candida parapsilosis [7]): < 0.0156 µg/mL | bioavailability [8]: 42.2% | half-life [9]: 2.3 h | MIC (Cryptococcus neoformans [10]): < 0.0156 µg/mL | solubility [11]: 190 µg/mL (≈ 270 µM) | Activity (Salmonella typhimurium): Non-toxic | MIC (Pichia kudriavzevii [12]): < 0.0156 µg/mL | MIC (Cryptococcus neoformans [13]): < 0.0156 µg/mL | LD50 at 240 h [14]: 278 mg/kg | Tmax [15]: 3 h | Cmax [16]: 297 ng/mL | MIC (Pichia kudriavzevii [17]): < 0.0156 µg/mL | MIC (Aspergillus flavus [18]): < 0.0156 µg/mL | MIC (Candida albicans [19]): 0.0156 µg/mL (≈ 0.0222 µM) | MIC (Aspergillus fumigatus [20]): 0.03 µg/mL (≈ 0.0426 µM) | MIC (Aspergillus fumigatus [21]): 0.03 µg/mL (≈ 0.0426 µM) | MIC (Candida parapsilosis [22]): < 0.0156 µg/mL
